One data set deals with T1, PXR (NR1I2); CYP3A4 promoter reporter (Homo sapiens, UniProt O75469).
T1 sequence (O75469 whole entry): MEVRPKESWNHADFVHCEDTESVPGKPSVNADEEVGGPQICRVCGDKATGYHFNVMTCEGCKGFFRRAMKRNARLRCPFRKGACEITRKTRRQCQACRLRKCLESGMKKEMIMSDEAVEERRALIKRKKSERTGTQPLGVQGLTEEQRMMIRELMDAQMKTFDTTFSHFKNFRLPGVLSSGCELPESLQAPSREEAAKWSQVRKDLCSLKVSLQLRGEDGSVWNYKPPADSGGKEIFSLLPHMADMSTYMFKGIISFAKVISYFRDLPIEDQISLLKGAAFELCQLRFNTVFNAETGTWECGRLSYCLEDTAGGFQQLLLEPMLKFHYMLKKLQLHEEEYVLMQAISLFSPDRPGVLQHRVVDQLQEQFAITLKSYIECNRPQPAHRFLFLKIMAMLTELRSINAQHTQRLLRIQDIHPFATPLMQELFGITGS
The data set can be described thus: Agonist activity at human PXR transfected in human HEK293T cells co-transfected with CYP3A4-Luc plasmid at 10 uM incubated for 24 hrs by dual-luciferase reporter gene assay relative to control.
Regarding `CC(=O)O[C@@H]1[C@H]2[C@@H](OC(=O)c3ccccc3)[C@@H](C)C[C@]2(OC(C)=O)C(=O)/C(C)=C/[C@@H]2[C@H](CC[C@H]1C)C2(C)C`, the fold induction (as a rule, the signal under treatment as a multiple of the control signal) at 24 h, 10 µM is 4.9.
For `CC(=O)O[C@H]1[C@@H](C)[C@H](OC(=O)c2ccccc2)C[C@H]2[C@@H](C[C@@H](C)C(=O)[C@@]3(OC(C)=O)C[C@H](C)[C@H](OC(=O)c4ccccc4)[C@H]13)C2(C)C`, the fold induction at 24 h, 10 µM was found to be 3.4.
On the same count and under the same terms, with `C=C1[C@H](OC(=O)c2cccnc2)C[C@H]2[C@@H](/C=C(\C)C(=O)[C@@]3(OC(C)=O)C[C@H](C)[C@H](OC(=O)c4ccccc4)[C@@H]3[C@H]1OC(C)=O)C2(C)C` the figure was 6.9.

A further data set deals with HEK-293T. Description: Cytotoxicity against human HEK293T cells assessed as reduction in cell viability at 10 uM measured after 24 hrs by CCK8 assay. It is filed as cell-based. For orientation: Tetrazolium dyes change colour on reduction, which living cells bring about.
Take `CC(=O)OC/C1=C/C[C@H]2[C@@H](/C=C(\C)C(=O)[C@@]3(O)C[C@H](C)[C@H](OC(C)=O)[C@@H]3[C@H]1OC(C)=O)C2(C)C`: the Activity result was “Non-Toxic”.
Regarding `CC(=O)OC/C1=C/C[C@H]2[C@@H](/C=C(\C)C(=O)[C@@]3(OC(C)=O)C[C@H](C)[C@H](OC(=O)c4ccccc4)[C@@H]3[C@H]1OC(C)=O)C2(C)C`, the Activity result is on record as “Non-Toxic”.
On the same count and under the same terms, with `C=C1[C@H](O)C[C@H]2[C@@H](/C=C(\C)C(=O)[C@@]3(O)C[C@H](C)[C@H](O)[C@@H]3[C@H]1O)C2(C)C` the entry was “Non-Toxic”; with `CC(=O)O[C@]12C[C@H](C)[C@H](OC(=O)c3ccccc3)[C@@H]1/C=C(\CO)C(=O)C[C@H]1[C@@H](/C=C(\C)C2=O)C1(C)C`, “Non-Toxic”; with `C=C1CC[C@H]2[C@@H](/C=C(\C)C(=O)[C@@]3(O)C[C@H](C)[C@H](O)[C@@H]3C1=O)C2(C)C`, “Toxic”.
Same read-out and setting: the same measure for `C=C1[C@H](OC(=O)c2cccs2)C[C@H]2[C@@H](/C=C(\C)C(=O)[C@@]3(O)C[C@H](C)[C@H](O)[C@@H]3[C@H]1O)C2(C)C`: “Non-Toxic”; for `C=C1[C@H](OC(=O)c2ccccc2)C[C@H]2[C@@H]([C@H]3O[C@]3(C)C(=O)[C@@]3(OC(C)=O)C[C@H](C)[C@H](OC(=O)c4ccccc4)[C@@H]3[C@H]1OC(C)=O)C2(C)C`: “Non-Toxic”; for `C=C1CC[C@H]2[C@@H](/C=C(\C)C(=O)[C@@]3(OC(C)=O)C[C@H](C)[C@H](OC(=O)c4ccccc4)[C@@H]3[C@H]1OC(C)=O)C2(C)C`: “Non-Toxic”.
With `C=C1CC[C@H](C(C)(C)O)/C=C/C(C)=C\[C@@]2(O)C[C@H](C)[C@H](OC(=O)c3ccccc3)[C@@H]2[C@H]1OC(C)=O`, the Activity result is “Non-Toxic”.
In the case of `C=C(C)[C@@H]1/C=C/C(C)=C\[C@@]2(O)C[C@H](C)[C@H](OC(=O)c3ccccc3)[C@@H]2[C@@H](OC(C)=O)C(=C)CC1`, the Activity result is recorded as “Non-Toxic”.
Regarding `CC(=O)O[C@@H]1[C@H]2[C@@H](OC(=O)c3ccccc3)[C@@H](C)C[C@]2(OC(C)=O)C(=O)[C@@]2(C)O[C@@H]2[C@@H]2[C@H](C[C@@H](OC(=O)c3ccccc3)[C@]13CO3)C2(C)C`, the Activity entry is “Non-Toxic”.
Turning to `C=C1[C@H](OC(C)=O)C[C@H]2[C@@H](/C=C(\C)C(=O)[C@@]3(O)C[C@H](C)[C@H](O)[C@@H]3[C@H]1O)C2(C)C`, the Activity entry is “Non-Toxic”.
Turning to `CC(=O)O[C@@H]1[C@H]2[C@@H](OC(=O)c3ccccc3)[C@@H](C)C[C@]2(OC(C)=O)C(=O)/C(C)=C/[C@@H]2[C@H](CC[C@H]1C)C2(C)C`, the Activity entry was “Non-Toxic”.
Take `C=C1[C@H](OC(=O)c2ccccc2)C[C@H]2[C@@H](/C=C(\C)[C@H](OC(C)=O)[C@@]3(O)C[C@H](C)[C@H](OC(=O)c4ccccc4)[C@@H]3[C@H]1OC(C)=O)C2(C)C`: the Activity result is “Non-Toxic”.
Still for that read-out and setting: the same measure for `C=C1[C@H](O)C[C@H]2[C@@H](/C=C(\C)C(=O)[C@@]3(OC(C)=O)C[C@H](C)[C@H](OC(=O)c4ccccc4)[C@@H]3[C@H]1OC(C)=O)C2(C)C`: “Non-Toxic”; for `C/C1=C\[C@@H]2[C@H](CC(=O)/C(COC(=O)c3ccccc3)=C/[C@H]3[C@@H](O)[C@@H](C)C[C@]3(O)C1=O)C2(C)C`: “Non-Toxic”.
Take `CC(=O)O[C@H]1[C@@H](C)[C@H](OC(=O)c2ccccc2)C[C@H]2[C@@H](C[C@@H](C)C(=O)[C@@]3(OC(C)=O)C[C@H](C)[C@H](OC(=O)c4ccccc4)[C@H]13)C2(C)C`: the Activity result is on record as “Non-Toxic”.
For the molecule `C=C1CC[C@H]2[C@@H](/C=C(\C)C(=O)[C@@]3(OC(C)=O)C[C@H](C)[C@H](OC(=O)/C=C/c4ccccc4)[C@@H]3[C@H]1O)C2(C)C`, the Activity entry is “Toxic”.
Turning to `C=C1CC[C@H]2[C@@H]([C@@H]3O[C@]4(C=C3C)C[C@H](C)[C@H](OC(=O)c3ccccc3)[C@@H]4[C@H]1OC(C)=O)C2(C)C`, the Activity entry is “Non-Toxic”.
On the same count and under the same terms, the same measure for `C=C1CC[C@H]2[C@@H](/C=C(\C)C(=O)[C@@]3(OC(C)=O)C[C@H](C)[C@H](O)[C@@H]3[C@H]1OC(=O)/C=C/c1ccccc1)C2(C)C`: “Toxic”; for `CC(=O)O[C@]12C[C@H](C)[C@H](OC(=O)c3cccnc3)[C@@H]1[C@H]1O[C@@]1(C)CC[C@H]1[C@@H](/C=C(\C)C2=O)C1(C)C`: “Non-Toxic”.
As for `C=C1CC[C@H]2[C@@H](/C=C(\C)C(=O)[C@@]3(OC(C)=O)C[C@H](C)[C@H](OC(=O)c4cccnc4)[C@@H]3[C@H]1OC(C)=O)C2(C)C`, the Activity result is recorded as “Non-Toxic”.
The same measure, in the same setting: with `C=C1CC[C@H]2[C@@H](/C=C(\C)C(=O)[C@@]3(O)C[C@H](C)[C@H](O)[C@@H]3[C@H]1O)C2(C)C` the entry was “Non-Toxic”; with `C=C1[C@H](OC(=O)c2ccccc2)C[C@H]2[C@@H](/C=C(\C)C(=O)[C@@]3(O)C[C@H](C)[C@H](OC(=O)c4ccccc4)[C@@H]3[C@H]1OC(C)=O)C2(C)C`, “Non-Toxic”; with `C=C1[C@H](OC(C)=O)C[C@H]2[C@@H](/C=C(\C)C(=O)[C@@]3(O)C[C@H](C)[C@H](OC(C)=O)[C@@H]3[C@H]1OC(C)=O)C2(C)C`, “Non-Toxic”.
With `C=C1[C@H](OC(=O)c2ccccc2)C[C@H]2[C@@H](/C=C(\C)C(=O)[C@@]3(OC(C)=O)C[C@H](C)[C@H](OC(=O)c4ccccc4)[C@@H]3[C@H]1OC(C)=O)C2(C)C`, the Activity entry is “Non-Toxic”.
Still for that read-out and setting: the same measure for `C=C1[C@H](OC(=O)c2cccnc2)C[C@H]2[C@@H](/C=C(\C)C(=O)[C@@]3(OC(C)=O)C[C@H](C)[C@H](OC(=O)c4ccccc4)[C@@H]3[C@H]1OC(C)=O)C2(C)C`: “Non-Toxic”; for `C=C1CC[C@H]2[C@@H](C[C@@H](C)C(=O)[C@@]3(OC(C)=O)C[C@H](C)[C@H](OC(=O)c4ccccc4)[C@@H]3[C@H]1OC(C)=O)C2(C)C`: “Non-Toxic”; for `C=C1CC[C@H](C(C)(C)OC)/C=C/C(C)=C\[C@@]2(O)C[C@H](C)[C@H](OC(=O)c3ccccc3)[C@@H]2[C@H]1OC(C)=O`: “Non-Toxic”.
`C=C1[C@H](OC(=O)c2ccccc2)C[C@H]2[C@@H](/C=C(\C)C(=O)[C@@]3(O)C[C@H](C)[C@H](O)[C@@H]3[C@H]1OC(=O)c1ccccc1)C2(C)C`: the Activity result is given as “Non-Toxic”.
Same read-out and setting: the same measure for `C=C1[C@H](OC(=O)c2ccco2)C[C@H]2[C@@H](/C=C(\C)C(=O)[C@@]3(O)C[C@H](C)[C@H](O)[C@@H]3[C@H]1O)C2(C)C`: “Non-Toxic”; for `C=C1CC[C@H]2[C@@H](/C=C(\C)C(=O)[C@@]3(OC(C)=O)C[C@H](C)[C@H](OC(=O)/C=C/c4ccccc4)[C@@H]3[C@H]1OC(C)=O)C2(C)C`: “Non-Toxic”; for `C=C1C(=O)C[C@H]2[C@@H](/C=C(\C)C(=O)[C@@]3(OC(C)=O)C[C@H](C)[C@H](OC(=O)c4ccccc4)[C@@H]3[C@H]1OC(C)=O)C2(C)C`: “Toxic”.

The next data set concerns the target T2, Nuclear receptor subfamily 1 group I member 2 (Homo sapiens, UniProt O75469).
T2 sequence (O75469 whole entry): T1 sequence (O75469 whole entry)
Description: Agonist activity at PXR in human HepaRG cells assessed as upregulation of CYP2B6 mRNA expression at 10 uM by RT-qPCR analysis. The class given is cell-based. A digest of the protocol: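 HepaRG cells exposed to test agents at 10 μM, with rifampicin (10 μM) as reference agonist. CYP2B6 mRNA quantified by RT-qPCR, normalized to β-ACTIN housekeeping gene. Mean ± SD, n = 3.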
A general note: Quantitative PCR measures a nucleic acid by following its amplification.
With `C=C1[C@H](OC(=O)c2cccnc2)C[C@H]2[C@@H](/C=C(\C)C(=O)[C@@]3(OC(C)=O)C[C@H](C)[C@H](OC(=O)c4ccccc4)[C@@H]3[C@H]1OC(C)=O)C2(C)C`, the result was Active.

For the origin of these results see ChEMBL document CHEMBL4834470, “Lathyrane Diterpenoids as Novel hPXR Agonists: Isolation, Structural Modification, and Structure-Activity Relationships” (ACS Med Chem Lett, 2021).
